ChEMBL document CHEMBL3856188, “Usnic Acid Derivatives with Cytotoxic and Antifungal Activities from the Lichen Usnea longissima” (J Nat Prod, 2016)
In brackets after ≈: the same amount, converted by molar mass.

How the values were obtained:
[1] = Cytotoxicity against human HepG2 cells assessed as cell growth inhibition after 48 hrs by MTT assay; type: functional, cell-based; settings: HepG2, 48 h
Outline: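 HepG2 cells seeded at 3 × 10^3 cells/well in DMEM with 10% FBS and grown 24 h, then exposed to compound for 48 h. MTT (5 mg/mL in PBS) added for 3 h, supernatant removed, formazan dissolved in DMSO with 10 min shaking, and OD read at 490 nm. Methotrexate served as positive control. Values given as IC50.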

[2] = system: Trichophyton rubrum; assay: Antimicrobial activity against Trichophyton rubrum after 4 days by microdilution method; type: functional; settings: 96 h

Structure (SMILES) | MIC50 [2] | IC50 [1]
CCO[C@@]12CC(O)=C(C(C)=O)C(=O)[C@]1(C)c1c(O)c(C(C)=O)c(O)c(C)c1O2 | 41 µM (≈ 16 µg/mL) | 53.3 µM
CN(Cc1cnc2nc(N)nc(N)c2n1)c1ccc(C(=O)N[C@@H](CCC(=O)O)C(=O)O)cc1 [METHOTREXATE] | – | 15.8 µM
COC(=O)CCCN/C(C)=C1\C(=O)C=C2Oc3c(C(C)=O)c(O)c(C)c(O)c3[C@@]2(C)C1=O | > 200 µM | –
CC(=O)C1=C(O)C=C2Oc3c(C(C)=O)c(O)c(C)c(O)c3[C@@]2(C)C1=O [(+)-USNIC ACID] | > 200 µM | –

Further lines, with some results ahead:

MIC50 [2] | Structure (SMILES) | IC50 [1]
> 200 µM | CCO[C@@]12CC(=O)/C(=C(/C)N)C(=O)[C@]1(C)c1c(O)c(C)c(O)c(C(C)=O)c1O2 | 50.2 µM
> 200 µM | CCOC(=O)CCCN/C(C)=C1\C(=O)C[C@@]2(OCC)Oc3c(C(C)=O)c(O)c(C)c(O)c3[C@@]2(C)C1=O | –
> 200 µM | CCOC(=O)CCCN/C(C)=C1\C(=O)C=C2Oc3c(C(C)=O)c(O)c(C)c(O)c3[C@@]2(C)C1=O | –
> 200 µM | CCO[C@@]12CC(=O)/C(=C(/C)N)C(=O)[C@]1(C)c1c(O)c(C(C)=O)c(O)c(C)c1O2 | –
41 µM (≈ 16 µg/mL) | CCO[C@@]12CC(O)=C(C(C)=O)C(=O)[C@]1(C)c1c(O)c(C)c(O)c(C(C)=O)c1O2 | –
